A selection: hits, their analogues and other compounds. The true share with any hit is near 3.4%.
Ecoli rRNA inh: selective bacterial rRNA inhibition in E. coli | E. coli WT GFP vs humanized-ribosome RFP mutants, fluorescence, 24 h; active compounds read low; DMSO median 0, no signal -100 | GFP signal change (wild-type ribosome), % (test concentration not listed) | actives 1.6% (n = 350,000);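 active = significant combined selectivity score with lowered wild-type GFP, culture density cut under 30%, mutant RFP and density less affected; inactive = any of these conditions unmet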
MLL AF4-AF9 inh: blocks AF4 peptide binding to human AF9 | P42568 | AlphaScreen, biotin-AF4 peptide binding to FLAG-AF9 | inhibition, % at 10 µM | actives 0.47% (n = 350,000) | AID 651704;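 active = every replicate reaching a set inhibition limit, whatever the replicate mean, cut at about 25% in these data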;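 note: 0% = plate neutral control median and 100% = total signal loss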
E-sel inducer: induces E-selectin expression in human endothelial cells. P16581. HUVEC E-selectin immunofluorescence imaging; normalized: neutral wells 0, TNF-alpha wells 100. activation, % at 7.58 µM. actives 0.37% (n = 260,000);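 active = mean E-selectin-positive cell signal at least 10% of the positive control, reached in at least 60% of replicates, without over 20% cell loss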
Target sequence (P16581 whole entry, looked up): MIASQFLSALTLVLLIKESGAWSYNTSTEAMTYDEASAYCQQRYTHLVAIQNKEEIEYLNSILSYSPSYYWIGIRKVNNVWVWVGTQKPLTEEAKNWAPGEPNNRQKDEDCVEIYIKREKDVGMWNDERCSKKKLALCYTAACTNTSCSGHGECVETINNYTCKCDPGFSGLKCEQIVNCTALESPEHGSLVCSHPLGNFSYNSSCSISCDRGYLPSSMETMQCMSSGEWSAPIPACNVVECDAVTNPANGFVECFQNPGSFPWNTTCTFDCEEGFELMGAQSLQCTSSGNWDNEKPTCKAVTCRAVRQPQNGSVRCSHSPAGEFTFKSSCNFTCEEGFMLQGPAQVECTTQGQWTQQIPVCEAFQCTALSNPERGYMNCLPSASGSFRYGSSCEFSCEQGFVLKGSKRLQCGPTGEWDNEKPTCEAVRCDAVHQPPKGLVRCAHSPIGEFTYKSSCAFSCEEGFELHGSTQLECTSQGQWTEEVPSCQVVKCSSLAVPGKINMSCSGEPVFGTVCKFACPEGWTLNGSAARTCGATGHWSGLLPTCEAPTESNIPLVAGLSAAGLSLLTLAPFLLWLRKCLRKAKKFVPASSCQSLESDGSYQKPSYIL
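Assay system: HUVEC, human umbilical vein endothelial cells / Amount: 3,000 HUVEC/well / Controls: TNF-alpha positive control, DMSO neutral control / Compound dosing: single concentration / Medium: EGM-2 over gelatin coat / Evaluation: percent E-selectin-positive cells / Signal: immunofluorescence imaging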
SIRT5 inh: sirtuin-5 (human) deacylase inhibition | Q9NXA8 | Purified SirT5, succinyl-peptide AMC, trypsin-coupled fluorescence | inhibition, % at 15 µM | actives 1.1% (n = 330,000) | AID 652115; in the data active = inhibition above about 15%
S100A4 inh HTS: inhibitors of human S100A4 binding to myosin IIA peptide; S100A4/TAMRA-MyoIIA peptide fluorescence polarization; inhibition, % at 10.7 µM; actives 0.14% (n = 360,000); AID 652163;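 active = mean inhibition of at least 70% across replicates, with every replicate also reaching that level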
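assay system = human S100A4 monomer with TAMRA-labelled myosin IIA peptide | also added = labelled myosin peptide probe, 5 nM | incubation = 5 min between mix addition and reading | control set = DMSO and TFP controls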
ERAP1 inh: blocks human ERAP1 aminopeptidase activity; Q9NZ08; recombinant ERAP1, Leu-AMC fluorescence, 60 min; inhibition, % at 10.7 µM; actives 0.15% (n = 340,000);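 active = mean replicate inhibition of at least 30%, or all replicates individually reaching that 30% level; inactive = mean below 30% and not every replicate reaching it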;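 note: 0% = neutral control wells and 100% = L-leucinethiol positive control wells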
Numbers without * were called inactive; ? = inconclusive; . = no result given; ! = a repeat was not active.

SMILES	Ecoli rRNA inh	MLL AF4-AF9 inh	E-sel inducer	SIRT5 inh	S100A4 inh HTS	ERAP1 inh
COc1ccccc1CN(C)C[C@H]1OCc2ccccc2-c2c(n(C)c3ccccc23)C(=O)N([C@@H](C)CO)C[C@H]1C	4.9	9.4	3.2	15.4*	-0.6	-9.0
CCCNC(=O)N1CC2(CN(CC3CCCCC3)C2)c2c(n(C)c3cc(OC)ccc23)[C@H]1CO	-8.1	?	0.4	4.5	7.5	-6.0
COCC(=O)Nc1ccc2c(c1)OC[C@@H](C)N(Cc1ccccc1OC)C[C@@H](C)[C@H](OC)CN(C)C2=O	1.2	.	-0.1	.	.	.
CCCC#Cc1cnc2c(c1)C(=O)N([C@H](C)CO)C[C@@H](C)[C@@H](CN(C)S(=O)(=O)c1cccc(OC)c1)O2	0.5	0.1	0.6	1.6	3.2	-1.9
COc1ccc(C#Cc2cnc3c(c2)C(=O)N([C@@H](C)CO)C[C@@H](C)[C@H](CN(C)C(=O)CN(C)C)O3)cc1	2.1	17.0	3.3	-0.5	4.9	0.3
C[C@@H]1CN([C@@H](C)CO)C(=O)c2cc(Br)cnc2O[C@H]1CN(C)C(=O)c1ccccc1F	6.1	-0.5	0.2	15.1*!	-3.0	-0.6
CCOc1ccc(-c2noc(CCCC(=O)NC3CCCC3)n2)cc1OC	2.1	0.1	-0.2	18.6*	2.2	-3.3
COc1ccc(S(=O)(=O)N[C@H]2CC[C@@H](CC(=O)N3CCc4ccccc4C3)O[C@H]2CO)cc1	1.8	-1.9	3.1	10.8	19.5	-0.9
C[C@@H]1CN([C@H](C)CO)C(=O)c2cc(NC(=O)Nc3ccc4c(c3)OCO4)ccc2O[C@@H]1CN(C)C(=O)NC1CCCCC1	-0.8	3.1	-0.3	7.3	5.5	1.4
CCC(=O)Nc1ccc2c(c1)OC[C@@H](C)N(C(=O)COC)C[C@@H](C)[C@H](OC)CN(C)C2=O	2.1	-2.7	0.2	-4.9	6.1	-2.1
COc1ccc(/C=N/NC(=O)c2cc[n+]([O-])cc2)cc1	0.2	-2.5	42.1*	2.4	1.6	1.8
CC(=O)c1cccc(NC(=O)NCCc2c[nH]c3ccccc23)c1	3.3	-3.4	3.9	-4.1	-5.5	.
O=C(CN1CCC(c2nc3ccccc3s2)CC1)N1CCCCC1	-1.2	-0.8	.	37.5*	-5.7	-1.9
CCS(=O)(=O)C1=NN2C(=N)/C(=C\c3ccc(OCCOc4cccc(OC)c4)c(OC)c3)C(=O)N=C2S1	-9.1	4.8	1.8	18.0*	2.8	-1.1
COc1ccccc1S(=O)(=O)N[C@@H]1CC[C@@H](CCNC(=O)C2CCOCC2)O[C@H]1CO	2.0	-4.3	0.3	1.0	-5.9	-1.5
CO[C@@H]1CN(C)C(=O)c2ccc(NC(=O)C3CCCC3)cc2OC[C@@H](C)N(C(=O)c2ccccc2)C[C@H]1C	5.5	0.6	0.1	-2.4	1.2	-2.1
CCOC(=O)n1c(=O)n(C)c2ccc(Cl)cc21	-3.4	2.1	.	19.7*	-2.0	-4.3
O=C(NC1CCCC1)N1CC2(C1)[C@H](c1ccccc1)[C@H](CO)N2CC1CCCC1	-5.5	0.0	0.0	0.2	12.5	0.9
C[C@@H]1CN([C@@H](C)CO)C(=O)c2cc(NC(=O)CCN3CCOCC3)ccc2O[C@@H]1CN(C)Cc1ccc(C(=O)Nc2ccccc2N)cc1	0.4	0.8	-2.5	.	2.4	-1.3
C[C@@H]1CN([C@@H](C)CO)C(=O)Cc2cc(NC(=O)Nc3ccc4c(c3)OCO4)ccc2O[C@H]1CN(C)Cc1ccc2c(c1)OCO2	2.3	25.4*	0.7	1.0	-5.9	0.8
Cc1ccc(/C=N/Nc2nnc(Cl)c3ccccc23)cc1	-11.3	16.4	.	2.0	9.6	6.2
O=C(CN1CCOCC1)NNC(=S)Nc1ccc(Cl)cc1	-6.6	-2.6	0.3	-9.1	-1.5	.
Cc1ccc(C)c(NCC(=O)NNC(=S)Nc2ccccc2)c1	-15.8	-2.0	-0.7	18.3*	-2.3	1.9
CC(=O)c1cccc(NC(=O)CCS(=O)(=O)c2ccc(Br)s2)c1	-9.6	-1.8	10.5	19.4*	-8.8	1.5
COc1ccc(C=NNc2ccc([N+](=O)[O-])cc2S(=O)(=O)Nc2ccccc2C(=O)O)cc1OC	-23.2*	4.0	0.0	.	-3.1	-27.7
SMILES	Ecoli rRNA inh	MLL AF4-AF9 inh	E-sel inducer	SIRT5 inh	S100A4 inh HTS	ERAP1 inh
CC(=O)NC1=NC(=O)/C(=C/c2cn(C(C)=O)nc2-c2ccccc2)S1	-2.8	-5.4	.	1.5	-3.4	7.5
N=C(N)SCc1cn(-c2ccccc2)nc1-c1ccc(Br)cc1	-61.8	32.8*	.	-3.0	9.7	-12.6
CC(C)CC#Cc1ccc2c(c1)O[C@H](CN(C)Cc1ccccn1)[C@H](C)CN([C@H](C)CO)S2(=O)=O	-34.5	6.9	0.1	4.1	-7.5	-3.5
O=C(C[C@@H]1C[C@@H]2c3cc(NC(=O)Nc4ccccc4F)ccc3O[C@@H]2[C@H](CO)O1)NCc1ccncc1	1.7	-0.3	-0.3	1.3	0.0	0.1
CN(C)c1ccc(-c2cccc(C3CC=CC4C3C(=O)N(Cc3ccccc3)C4c3ccc(C(F)(F)F)cc3)c2)cc1 (centres undefined)	.	.	-0.1	.	.	.
CCn1c(C)c(C)c2cc(C(=O)NCCCN3CCCCCC3)ccc21	-5.7	29.3*	.	-2.6	-41.3	-3.0
C[C@H]1CCCCO[C@H](CN(C)C(=O)c2ccncc2)[C@@H](C)CN([C@@H](C)CO)C(=O)c2cc(NC(=O)c3ccccc3)ccc2O1	-1.9	-1.7	0.1	-2.6	-8.2	-0.1
CN(C)CCN(C(=O)c1ccc2c(c1)OCCO2)c1nc2cc3c(cc2s1)OCO3	-2.2	10.2	0.1	-4.2	-1.5	0.0
C[C@@H]1CN([C@@H](C)CO)C(=O)c2cc(NC(=O)Nc3ccc4c(c3)OCO4)ccc2O[C@H]1CN(C)Cc1ccc(-c2ccccc2)cc1	-6.1	5.1	59.7*	-5.3	-2.2	-2.8
COc1ccc(C#Cc2ccc3c(c2)O[C@H](CN(C)S(=O)(=O)c2ccccc2F)[C@@H](C)CN([C@@H](C)CO)S3(=O)=O)cc1	3.1	-3.3	-0.1	15.4*	1.6	-3.1
CC(C)NC(=O)N(C)C[C@@H]1Oc2c(N)cccc2C(=O)N(C)C[C@@H]1C	4.4	.	.	.	.	.
CCc1cccc2c1Sc1ccccc1CC2N1CCNCC1 (centres undefined)	-51.5*	15.4	.	-7.6	5.5	10.0
COC(=O)c1[nH]c2cc(OC)c(OC)cc2c1/C=N/Nc1ccccc1	-19.1*	-5.0	0.1	1.9	7.4	-0.8
CO[C@H]1CN(C)C(=O)c2cc(NC(=O)NC(C)C)ccc2OC[C@H](C)N(C)C[C@H]1C	-2.2	-2.6	0.0	-3.5	-3.5	-1.9
Cc1noc(C)c1NC(=O)N[C@H]1CC[C@@H](CC(=O)NCCCN(C)C)O[C@@H]1CO	3.4	1.6	-0.1	11.6	20.1	-1.0
COCc1cc(/C=N\NC(=O)COc2ccccc2)ccc1OC	-27.3*	-0.1	-0.3	-1.1	-0.4	3.8

From PubChem
